Assay results as given in ChEMBL document CHEMBL1137227, “Identification of a selective inverse agonist for the orphan nuclear receptor estrogen-related receptor alpha” (J Med Chem, 2004).
pIC50: −log10 of the molar value. Values joined by “and” are separate entries in the source; they are usually repeats but may differ in a detail not shown here. Equal entries are not always repeated.

Legend:
[1] = target: T1, Steroid hormone receptor ERR1 (Homo sapiens, UniProt P11474); assay: Inhibition of estrogen-related receptor alpha Gal4 activity; not active
T1 sequence (P11474 whole entry): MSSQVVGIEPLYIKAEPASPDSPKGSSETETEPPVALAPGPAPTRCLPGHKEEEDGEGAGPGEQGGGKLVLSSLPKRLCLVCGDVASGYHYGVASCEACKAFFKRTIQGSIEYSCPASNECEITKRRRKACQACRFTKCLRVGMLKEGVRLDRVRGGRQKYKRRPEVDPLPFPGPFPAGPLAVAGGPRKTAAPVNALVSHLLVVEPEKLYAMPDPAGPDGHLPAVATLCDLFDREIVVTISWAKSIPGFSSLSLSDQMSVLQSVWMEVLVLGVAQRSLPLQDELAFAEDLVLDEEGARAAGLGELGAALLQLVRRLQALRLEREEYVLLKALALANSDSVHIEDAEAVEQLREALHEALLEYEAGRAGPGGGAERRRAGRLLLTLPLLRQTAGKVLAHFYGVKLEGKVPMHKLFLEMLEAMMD
How it was run: (§1)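 Cell-based cotransfection assay in Gal4-ERRα format. IC50 fitted by nonlinear regression to 10-dose titration curves and averaged over at least two experiments. Standard error of the mean typically under 30% per experiment. NA means not active under assay conditions.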

[2] = target: T2, Steroid hormone receptor ERR1 (Homo sapiens) (UniProt P11474); assay: Percent inhibition of estrogen-related receptor alpha Gal4 activity at 10 uM
T2 sequence (whole entry): T1 sequence (P11474 whole entry)
How it was run: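 Gal4-ERRα cell-based cotransfection assay with compound tested at a single concentration of 10 μM. Activity expressed as percent inhibition of ERRα-driven Gal4 signal.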

[3] = target: T1, Steroid hormone receptor ERR1; assay: (§2) Inhibition of estrogen-related receptor alpha Gal4 activity
[4] = target: T1, Steroid hormone receptor ERR1; assay: as §2; how it was run: as §1; remark: listed apart in the source
[5] = target: T1, Steroid hormone receptor ERR1; assay: Inhibition of estrogen-related receptor alpha in FP assay

Compound	IC50 [1]	inhibition [2]	pIC50 [3]	pIC50 [4]	pIC50 [5]
CCc1nnc(NC(=O)/C(C#N)=C/c2ccc(OCc3c(F)cccc3C(F)(F)F)c(OC)c2)s1	Not Active				
CCc1nnc(NC(=O)/C(C#N)=C/c2ccc(OCc3ccc(C(F)(F)F)cc3C(F)(F)F)c(OC)c2)s1		106% and 104% and 99%	6.40 and 6.21 and 6.27		
COc1cc(/C=C(\C#N)C(=O)Nc2nnc(C(C)(C)C)s2)ccc1OCc1ccc(C(F)(F)F)cc1C(F)(F)F		43%	< 5.00		
COc1cc(/C=C(\C#N)C(=O)Nc2nccs2)ccc1OCCOc1c(C)cccc1C	Not Active				
CCc1nnc(NC(=O)/C(C#N)=C/c2ccc(OCc3cc(C(F)(F)F)ccc3C(F)(F)F)c(OC)c2)s1	Not Active				
CCC1=NN2C/C(=C/c3ccc(OCCOc4c(C)cccc4C)c(OC)c3)C(=O)N=C2S1				5.64	5.85
CCc1nnc(NC(=O)/C(C#N)=C/c2ccc(OCc3ccccc3Br)c(OC)c2)s1		57%	5.66		
COc1cc(/C=C(\C#N)C(=O)Nc2nncs2)ccc1OCc1ccc(C(F)(F)F)cc1C(F)(F)F		99%	6.12		
COc1cc(/C=C(\C#N)C(=O)Nc2nnc(SC)s2)ccc1OCCOc1c(C)cccc1C		92%	5.59		
CCc1nnc(NC(=O)/C(C#N)=C/c2ccc(OCCOc3c(C)cccc3C)c(OC)c2)o1		88%	5.48		
COc1cc(/C=C(\C#N)C(=O)Nc2nnc(-c3ccccc3)s2)ccc1OCc1ccc(C(F)(F)F)cc1C(F)(F)F		105%	6.30		
CCc1nnc(NC(=O)/C(C#N)=C/c2ccc(OCc3ccc(F)cc3C(F)(F)F)c(OC)c2)s1		109% and 90%	6.04 and 5.82		
CCc1nnc(NC(=O)/C(C#N)=C/c2ccc(OCc3ccccc3OC(F)(F)F)c(OC)c2)s1		101%	5.74		
CCc1nnc(NC(=O)/C(C#N)=C/c2ccc(OCc3cc(F)ccc3C(F)(F)F)c(OC)c2)s1			6.10 and 5.77		
COc1cc(/C=C(\C#N)C(=O)Nc2nnc(SC)s2)ccc1OCc1ccc(C(F)(F)F)cc1C(F)(F)F		105%	6.36		
COc1cc(/C=C(\C#N)C(=O)Nc2nncs2)ccc1OCCOc1c(C)cccc1C		103%	5.85		
CCc1nnc(NC(=O)/C(C#N)=C/c2ccc(OCCOc3c(C)cccc3C)c(OC)c2)s1		96%	5.70		
COc1cc(/C=C(\C#N)C(=O)Nc2nnc(C(F)(F)F)s2)ccc1OCc1ccc(C(F)(F)F)cc1C(F)(F)F		109%			
COc1cc(/C=C(\C#N)C(=O)Nc2nnc(C(F)(F)F)s2)ccc1OCCOc1c(C)cccc1C		112%	5.82		
COc1cc(/C=C(\C#N)C(=O)Nc2nnc(-c3ccc(N(C)C)cc3)s2)ccc1OCCOc1c(C)cccc1C		74%	5.70		
COc1cc(/C=C(\C#N)C(=O)Nc2nnc(C(C)(C)C)s2)ccc1OCCOc1c(C)cccc1C		104%	5.77		
CCc1nnc(NC(=O)/C(C#N)=C/c2ccc(OCc3cccc4ccccc34)c(OC)c2)s1		90%	5.74		
